Activity calls are given as the source filed them. The calls are words filed in the database; no cut-off is given here.
Experiments:
PC-12 [1] = assay: Induction of antioxidant defense system in rat PC12 cells assessed as increase in Trx activity level incubated for 24 hrs by recombinant rat TrxR1 based assay; assay type: functional, cell-based
Outline: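 Cellular Trx activity: extract with 20 μg protein incubated 30 min at 37 °C in 100 mM Tris-HCl pH 7.4 with 0.3 mM insulin, 660 μM NADPH, 3 mM EDTA, 60 nM recombinant rat TrxR1; stopped with 1 mM DTNB in 6 M guanidine-HCl pH 8.0; A412 minus TrxR-free blank; % of DMSO control.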

PC-12 [2] = assay: Induction of antioxidant defense system in rat PC12 cells assessed as increase in TrxR activity level incubated for 24 hrs by Escherichia coli Trx based assay; assay type: functional, cell-based
Outline: (§1)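 Cellular TrxR activity: extract with 20 μg protein incubated 30 min at 37 °C in 100 mM Tris-HCl pH 7.4 containing 0.3 mM insulin, 660 μM NADPH, 3 mM EDTA, 4 μM E. coli Trx; stopped with 1 mM DTNB in 6 M guanidine-HCl pH 8.0; A412 minus Trx-free blank; % of DMSO control.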

[3] = Cytotoxicity against rat PC12 cells assessed as reduction in cell viability at 20 uM incubated for 24 hrs by MTT assay; assay type: cell-based; conditions: pc-12, 24 h
PC-12 [4] = assay: Induction of antioxidant genes expression in rat PC12 cells assessed as increase in TrxR1 activity at 10 and 20 uM incubated for 20 hrs by TRFS-green dye based fluorescent microscopy; assay type: functional, cell-based
Outline: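 PC12 cells 2×10^5/well, 24 h, then compound 20 h; TRFS-green added to 10 μM final and incubated 4 h at 37 °C in the dark; green fluorescence intensity imaged by fluorescence microscopy as relative cellular TrxR activity.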

PC-12 [5] = assay: Cytoprotection activity against 6-OHDA-induced oxidative stress in rat PC12 cells assessed as TrxR1 activity at pre-incubated for 24 hrs before 6-OHDA exposure for 12 hrs by Escherichia coli Trx based assay; assay type: functional, cell-based; outline: as §1
PC-12 [6] = assay: Induction of antioxidant genes expression in rat PC12 cells assessed as increase in Trx1 mRNA level at 20 uM incubated for 6 hrs by qRT-PCR method; assay type: functional, cell-based
Outline: (§2)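 PC12 cells, 1×10^6 per 60-mm dish, 1 day, then 20 μM compound for 0, 3, 6 and 12 h; total RNA isolated, quantified by 260/280 absorbance; mRNA by real-time RT-PCR normalized to GAPDH; mean ± SD of three independent experiments versus 0 h.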

PC-12 [7] = assay: Cytoprotection activity against H2O2-induced oxidative stress in rat PC12 cells assessed as GSH level at pre-incubated for 24 hrs before H2O2 exposure for 12 hrs; assay type: functional, cell-based
Outline: (§3)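 Total glutathione: cells extracted in KPE buffer (0.1% Triton X-100, 0.6% sulfosalicylic acid, 5 mM EDTA, 0.1 M PBS pH 7.5), sonicated on ice, centrifuged 3000 g 4 min at 4 °C; supernatant assayed enzymatically. PC12 cells 1×10^6 in 60-mm dishes, compound 24 h; stress lines add 500 μM H2O2 or 200 μM 6-OHDA 12 h.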

[8] = biological target: T1, Nuclear factor erythroid 2-related factor 2 (Rattus norvegicus) (UniProt O54968); assay: Induction of Nrf2-mediated antioxidant genes expression in rat PC12 cells assessed as increase in Trx1 protein expression at 10 and 20 uM incubated for 20 hrs by Western blotting method; assay type: cell-based; conditions: PC-12
T1 sequence (whole entry): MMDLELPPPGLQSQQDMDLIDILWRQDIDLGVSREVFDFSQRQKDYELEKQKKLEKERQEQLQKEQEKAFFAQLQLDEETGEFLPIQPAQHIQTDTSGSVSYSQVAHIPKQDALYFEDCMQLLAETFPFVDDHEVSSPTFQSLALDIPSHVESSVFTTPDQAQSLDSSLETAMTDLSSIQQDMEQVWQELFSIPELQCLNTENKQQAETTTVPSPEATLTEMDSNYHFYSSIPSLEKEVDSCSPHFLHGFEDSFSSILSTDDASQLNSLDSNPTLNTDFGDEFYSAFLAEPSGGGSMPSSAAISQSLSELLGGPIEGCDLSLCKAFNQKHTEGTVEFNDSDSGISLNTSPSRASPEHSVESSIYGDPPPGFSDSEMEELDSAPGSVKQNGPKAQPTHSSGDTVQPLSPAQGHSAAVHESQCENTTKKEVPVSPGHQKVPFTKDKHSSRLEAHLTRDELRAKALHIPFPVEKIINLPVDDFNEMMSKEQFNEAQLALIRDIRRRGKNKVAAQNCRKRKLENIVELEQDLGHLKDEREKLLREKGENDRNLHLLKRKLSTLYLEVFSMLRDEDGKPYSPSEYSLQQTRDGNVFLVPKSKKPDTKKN

PC-12 [9] = assay: Cytoprotection activity against 6-OHDA-induced cytotoxicity in rat PC12 cells assessed as cell viability at 10 and 20 uM pre-incubated for 24 hrs before 6-OHDA exposure for 12 hrs in presence of non-trageting shRNA by MTT assay; assay type: functional, cell-based
[10] = Antioxidant activity assessed as ABTS radical scavenging activity at 20 uM incubated for 30 mins by spectrophotometry; assay type: physicochemical; conditions: 0.5 h
PC-12 [11] = assay: Induction of antioxidant genes expression in rat PC12 cells assessed as increase in TrxR1 mRNA level at 20 uM incubated for 3 hrs by qRT-PCR method; assay type: functional, cell-based
Outline: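 PC12 cells (1×10^6 per 60-mm dish) seeded 1 day, then exposed to 20 μM compound for 0, 3, 6 and 12 h. Total RNA isolated and quantified by 260/280 absorbance. Transcripts measured by qRT-PCR, normalized to GAPDH internal control, compared against 0 h control. Means ± SD of three independent experiments.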

[12] = biological target: T1, Nuclear factor erythroid 2-related factor 2 (Rattus norvegicus); assay: Induction of Nrf2 nuclear translocation in rat PC12 cells at 20 uM incubated for 2 to 8 hrs by Western blotting method; assay type: cell-based; conditions: PC-12
Outline: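 PC12 cells (1×10^6) in 60-mm dishes, 24 h, then 20 μM compound for 0, 2, 4 and 8 h; nuclear, cytosolic and whole-cell extracts prepared; Nrf2 detected by Western blot.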

PC-12 [13] = assay: Cytoprotection activity against H2O2-induced cytotoxicity in rat PC12 cells assessed as increase in cell viability pre-incubated for 24 hrs before H2O2 exposure for 12 hrs by MTT assay; assay type: functional, cell-based
PC-12 [14] = assay: Cytoprotection activity against H2O2-induced oxidative stress in rat PC12 cells assessed as NQO1 activity at pre-incubated for 24 hrs before H2O2 exposure for 12 hrs by DCPIP dye reduction based spectrophotometry; assay type: functional, cell-based
Outline: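 NQO1: PC12 lysate in RIPA buffer, 5 μg protein into 20 mM Tris-HCl pH 7.4, 200 μM NADH, 40 μM DCPIP; A600 decrease read every 8 s for 2 min at room temperature ± 20 μM dicoumarol; dicoumarol-inhibitable rate used, expressed as % of DMSO control. Cells pretreated 24 h; stress lines then 500 μM H2O2 or 200 μM 6-OHDA 12 h.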

PC-12 [15] = assay: Induction of antioxidant genes expression in rat PC12 cells assessed as increase in HO1 mRNA level at 20 uM incubated for 6 hrs by qRT-PCR method; assay type: functional, cell-based; outline: as §2
PC-12 [16] = assay: Cytoprotection activity against 6-OHDA-induced oxidative stress in rat PC12 cells assessed as GSH level at pre-incubated for 24 hrs before 6-OHDA exposure for 12 hrs; assay type: functional, cell-based; outline: as §3

Structure (SMILES) | Activity (PC-12 [1]) | Activity (PC-12 [2]) | Activity [3] | Activity (PC-12 [4]) | Activity (PC-12 [5]) | Activity (PC-12 [6]) | Activity (PC-12 [7]) | Activity [8] | Activity (PC-12 [9]) | Activity [10] | Activity (PC-12 [11]) | Activity [12] | Activity (PC-12 [13]) | Activity (PC-12 [14]) | Activity (PC-12 [15]) | Activity (PC-12 [16])
COc1cc(/C=C/C(=O)N2CCCCC2=O)cc(OC)c1OC | Active | Active | Non-toxic | Active | Active | Active | Active | Active | Active | Not Active | Active | Active | Dose-dependent effect | Active | Active | Active
COc1ccc(/C=C/C(=O)N2CCCC2=O)cc1 | Active | Active | Non-toxic | Active | Active | Active | Active | Active | Active | Not Active | Active | Active | Dose-dependent effect | Active | Active | Active
